Measurements published in PMC5958747 (Endocrine Connections, 2018).
Marks after values point to notes of the source that are not given here.

Tests used:
[1] = tested on: MNU-induced mammary tumours; experiment: N-methyl-N-nitrosourea; format: in vivo, female Sprague-Dawley rats; settings: for increase of mammary tumour number in tumour-bearing rats compared with controls: end of study, significant for glargine only; for number of tumours per rat (tumour multiplicity, all rats): including rats bearing no tumour, 15 U/kg/day s.c. 5 days a week, at 6 weeks of treatment, high-fat diet, MNU, mean ± S.E.M., n = 30 per group
[2] = format: in vivo, female Sprague-Dawley rats; settings: for Final body weight: after 6 weeks of 15 U/kg s.c. 5 days per week; for Final body weight / Food intake / Body weight increase: mean ± S.E.M., n = 30; for Food intake: average over the treatment period; for Body weight increase: over 6 weeks of treatment; for blood glucose levels before the injection vs control or detemir groups: over the treatment period, n = 30 per group
How it was run: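 Female Sprague-Dawley rats on a high-fat diet (40% of calories) from 4 weeks of age were given MNU 485 μmol/kg s.c. 1 week later. Light cycle was shifted to 13:00–01:00 h. At 9 weeks, rats were randomised (n = 30/group) to saline or insulin s.c. at 11:00–12:00 h, 5 days/week, ramped 5→10→15 U/kg. Tail-nick glucometer glucose was taken before and 4 h post-injection three times weekly. Data are mean ± s.e.m., analysed by ANOVA and Waller–Duncan test.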

[3] = tested on: Akt (phospho-Ser473-Akt / total Akt); experiment: Western blot of phosphorylated and total Akt in mammary tumours; format: in vivo, female Sprague-Dawley rats; settings: mammary tumours 4 h after last s.c. injection, 15 U/kg
How it was run: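 High-fat-fed, MNU-treated female Sprague-Dawley rats received saline or insulin s.c. 5 days/week for 6 weeks. Palpable mammary tumours were collected under ketamine/xylazine/acepromazine anaesthesia 4 h after the last injection, halved, and one half was snap-frozen in liquid nitrogen for Western blotting of phosphorylated and total Akt.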

[4] = format: in vivo, female Sprague-Dawley rats; settings: 15 U/kg s.c.; for steady plasma concentrations (unit/L) up to: high-fat-fed rats, n = 6, unmetabolised glargine
[5] = ref not given, cited from earlier work

Substance	increase of mammary tumour number in tumour-bearing rats compared with controls [1]	Final body weight [2] [g]	Food intake [2] [g/day]	Body weight increase [2]	blood glucose levels before the injection vs control or detemir groups [2]	number of tumours per rat (tumour multiplicity, all rats) [1]	ratio of phosphorylated (active) Akt to total Akt vs control group [3]	steady plasma concentrations (unit/L) up to [4]	peak of glucose-lowering action ([4]; insulin-resistant rats, partial recovery of plasma glucose at 9 h) [h]	sustained action after subcutaneous injection in humans ([5]; humans)	sustained action after subcutaneous injection ([5]; species not given, general statement)
NPH: NPH (unmodified human insulin), purchased from Eli Lilly, Canada	approximately doubled	346 ± 7	21.1 ± 1.4	98.7 ± 4.5^a g	slightly higher						
detemir	approximately doubled	338 ± 6	19.7 ± 0.8	80.7 ± 3.9 g		1.4 ± 0.4	higher	up to 9 h			
glargine	2 fold	343 ± 5	21.1 ± 1.2	93.8 ± 4.4 g	slightly higher	1.5 ± 0.4	higher	up to 9 h	1.5 to 4	over 20 h	up to 24 h
